Data taken from ChEMBL document CHEMBL1132281, “Compounds that activate the mouse melanocortin-1 receptor identified by screening a small molecule library based upon the beta-turn” (J Med Chem, 1999).

Target: Melanocyte-stimulating hormone receptor (Mus musculus, UniProt Q01727)
Assay: Agonistic activity against mouse Melanocortin 1 receptor (mMC1R)
Format: functional
Method in brief: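 HEK-293 cells (DMEM, 10% fetal calf serum) stably expressing the mouse receptor (pCDNA3, G418 selection) were transfected with a CRE/β-galactosidase reporter. At 48 h post-transfection, cells were stimulated for 6 h in DMEM with 0.1 mg/mL BSA and 0.1 mM IBMX, at 10^-4 to 10^-10 M in triplicate. Lysates were read with ONPG at 37° (OD405), and the data were normalized to protein (OD595) and to forskolin (10^-4 M).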

Melanocyte-stimulating hormone receptor, sequence (Q01727 whole entry): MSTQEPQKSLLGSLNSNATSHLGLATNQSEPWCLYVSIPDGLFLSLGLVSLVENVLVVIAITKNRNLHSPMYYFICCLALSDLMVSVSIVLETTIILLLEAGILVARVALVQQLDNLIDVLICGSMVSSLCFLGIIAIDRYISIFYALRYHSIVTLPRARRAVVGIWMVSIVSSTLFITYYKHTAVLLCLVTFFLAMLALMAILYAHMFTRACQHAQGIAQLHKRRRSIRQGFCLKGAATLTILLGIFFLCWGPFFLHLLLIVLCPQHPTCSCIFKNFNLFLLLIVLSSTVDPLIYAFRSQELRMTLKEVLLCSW

SMILES | EC50 [µM]
CC(=O)N[C@H](Cc1ccccc1)C(=O)N[C@@H](CCCCN)C(=O)N[C@H](Cc1c[nH]c2ccccc12)C(N)=O | > 100
CC(=O)N[C@H](Cc1ccccc1)C(=O)N[C@@H](C)C(=O)N[C@H](Cc1c[nH]c2ccccc12)C(N)=O | > 100
CC(=O)N[C@@H](Cc1c[nH]cn1)C(=O)N[C@H](Cc1ccccc1)C(=O)NCC(=O)N[C@H](Cc1c[nH]c2ccccc12)C(N)=O | > 100
CC(=O)N[C@@H](Cc1c[nH]cn1)C(=O)N[C@H](Cc1ccccc1)C(=O)N[C@@H](CCCCN)C(=O)N[C@H](Cc1c[nH]c2ccccc12)C(N)=O | > 100
CC(=O)N[C@@H](Cc1cnc[nH]1)C(=O)N[C@H](Cc1ccccc1)C(=O)N[C@@H](C)C(=O)N[C@H](Cc1c[nH]c2ccccc12)C(N)=O | > 100
CC(=O)N[C@H](Cc1ccccc1)C(=O)NCC(=O)N[C@H](Cc1c[nH]c2ccccc12)C(N)=O | 100
CC(=O)N[C@H](Cc1ccccc1)C(=O)N[C@@H](CCC(N)=O)C(=O)N[C@H](Cc1c[nH]c2ccccc12)C(N)=O | 100

More lines, now with the values ahead:

EC50 [µM] | SMILES
100 | CC(=O)N[C@@H](Cc1c[nH]cn1)C(=O)N[C@H](Cc1ccccc1)C(=O)N[C@@H](CCC(N)=O)C(=O)N[C@H](Cc1c[nH]c2ccccc12)C(N)=O
42.5 | O=C1[C@H]2CCCN2C(=O)C(Cc2ccc3ccccc3c2)SCCN1CCc1c[nH]c2ccccc12 (stereo not given in full)
63.4 | NCCCC[C@H]1NC(=O)[C@H](Cc2c[nH]c3ccccc23)SCCN(CCc2ccccc2)C1=O
